Active and inactive are the calls of the source. The rule behind the calls is not given here.
Legend:
Rattus norvegicus [1] = test: Local anesthetic activity in rat assessed as duration of action at 1% administered as base by sciatic nerve block method; format: functional
In short: (§1)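 Rat sciatic nerve block. Solutions are dosed with concentration expressed as base, and the pH of each solution is recorded. Groups are typically 10 rats. Onset is given in min. Frequency is the number of rats blocked out of those tested. Duration is in min, as mean ± SD.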

Rattus norvegicus [2] = test: Local anesthetic activity in rat assessed as frequency at 2% administered as base by sciatic nerve block method; format: functional, organism-based; in short: as §1
Rattus norvegicus [3] = test: Local anesthetic activity in rat assessed as frequency at 1% administered as base by sciatic nerve block method; format: functional, organism-based; in short: as §1
Rattus norvegicus [4] = test: Local anesthetic activity in rat assessed as onset time at 2% administered as base by sciatic nerve block method; format: functional; in short: as §1
Rattus norvegicus [5] = test: Local anesthetic activity in rat assessed as onset time at 1% administered as base by sciatic nerve block method; format: functional; in short: as §1
Rattus norvegicus [6] = test: Local anesthetic activity in rat assessed as duration of action at 2% administered as base by sciatic nerve block method; format: functional; in short: as §1
[7] = Toxicity in iv dosed mouse; format: organism-based; conditions: in vivo
Rattus norvegicus [8] = test: Toxicity in rat at 2% administered as base after 40 mins; format: organism-based; conditions: in vivo
Rattus norvegicus [9] = test: Toxicity in rat at 2% administered as base after 25 mins; format: organism-based; conditions: in vivo
Rattus norvegicus [10] = test: Toxicity in rat at 2% administered as base after 30 mins; format: organism-based; conditions: in vivo, 0.5 h

SMILES	Time (Rattus norvegicus [1]) [min]	Activity (Rattus norvegicus [2])	Activity (Rattus norvegicus [3])	Time (Rattus norvegicus [4]) [min]	Time (Rattus norvegicus [5]) [min]	Time (Rattus norvegicus [6]) [min]	LD50 [7] [mg/kg]	Activity (Rattus norvegicus [8])	Activity (Rattus norvegicus [9])	Activity (Rattus norvegicus [10])
CN1CCC2(C1)C(=O)Nc1ccccc12 (configuration not stated)	56	Active	Active	6	11	83	–	–	–	–
CCN1CCCC12C(=O)Nc1ccccc12 (configuration not stated)	83	Active	Active	5	6	107	119	–	–	–
CCN1CCC2(C1)C(=O)Nc1c(C)cccc12 (configuration not stated) [listing 1 of 2 here]	–	–	–	–	–	–	23	–	–	–
CCN1CCC2(C1)C(=O)Nc1ccccc12 (configuration not stated)	67	Active	Active	3	4	85	38	–	–	–
CCN1CCC2(CC1)C(=O)Nc1c(C)cccc12	108	Active	Active	3	3	–	21	Toxic	Toxic	–
CCN1CCC2(C1)C(=O)Nc1c(C)cccc12.Cl (configuration not stated)	93	–	–	2	3	–	–	–	–	Toxic
CCCN1CCC2(C1)C(=O)Nc1ccccc12.Cl (configuration not stated)	66	–	–	2	3	78	–	–	–	–
CCN(CC)CC(=O)Nc1c(C)cccc1C [LIDOCAINE]	–	Active	Active	1	–	141	–	–	–	–
CN1CCCCC12C(=O)Nc1ccccc12 (configuration not stated)	81	Active	Active	3	5	97	97	–	–	–
CCCN1CCC2(C1)C(=O)Nc1ccccc12 (configuration not stated) [listing 1 of 2 here]	–	Active	Active	–	–	–	–	–	–	–
CCCN1CCC2(C1)C(=O)Nc1ccccc12 (configuration not stated) [listing 2 of 2 here]	–	–	–	–	–	–	25	–	–	–
CCN1CCC2(C1)C(=O)Nc1c(C)cccc12 (configuration not stated) [listing 2 of 2 here]	–	Active	Active	–	–	–	–	–	–	–
CCCN1CCCC2(C1)C(=O)Nc1ccccc12 (configuration not stated) [listing 1 of 2 here]	–	Active	Active	–	–	–	–	–	–	–
CCCN1CCCC2(C1)C(=O)Nc1ccccc12.O=S(=O)(O)O (configuration not stated)	75	–	–	4	6	95	–	–	–	–
CCCN1CCCC2(C1)C(=O)Nc1ccccc12 (configuration not stated) [listing 2 of 2 here]	–	–	–	–	–	–	41	–	–	–
CCN1CCC2(CC1)C(=O)Nc1ccccc12	86	Active	Active	5	6	120	53	–	–	–

Reference: ChEMBL document CHEMBL3271956, “Oxindole-3-spiropyrrolidines and -piperidines. Synthesis and local anesthetic activity” (J Med Chem, 1976)
